This note sets out measurements from BindingDB's records for doi:10.1016/j.ejmech.2011.10.026 (National Cheng Kung University, 2012).

Usually IC50 stands for the concentration that inhibits the measured activity by half.

This assay concerns the target T1, Nitric oxide synthase, inducible (Mus musculus, UniProt P29477).
T1 sequence (P29477 whole entry): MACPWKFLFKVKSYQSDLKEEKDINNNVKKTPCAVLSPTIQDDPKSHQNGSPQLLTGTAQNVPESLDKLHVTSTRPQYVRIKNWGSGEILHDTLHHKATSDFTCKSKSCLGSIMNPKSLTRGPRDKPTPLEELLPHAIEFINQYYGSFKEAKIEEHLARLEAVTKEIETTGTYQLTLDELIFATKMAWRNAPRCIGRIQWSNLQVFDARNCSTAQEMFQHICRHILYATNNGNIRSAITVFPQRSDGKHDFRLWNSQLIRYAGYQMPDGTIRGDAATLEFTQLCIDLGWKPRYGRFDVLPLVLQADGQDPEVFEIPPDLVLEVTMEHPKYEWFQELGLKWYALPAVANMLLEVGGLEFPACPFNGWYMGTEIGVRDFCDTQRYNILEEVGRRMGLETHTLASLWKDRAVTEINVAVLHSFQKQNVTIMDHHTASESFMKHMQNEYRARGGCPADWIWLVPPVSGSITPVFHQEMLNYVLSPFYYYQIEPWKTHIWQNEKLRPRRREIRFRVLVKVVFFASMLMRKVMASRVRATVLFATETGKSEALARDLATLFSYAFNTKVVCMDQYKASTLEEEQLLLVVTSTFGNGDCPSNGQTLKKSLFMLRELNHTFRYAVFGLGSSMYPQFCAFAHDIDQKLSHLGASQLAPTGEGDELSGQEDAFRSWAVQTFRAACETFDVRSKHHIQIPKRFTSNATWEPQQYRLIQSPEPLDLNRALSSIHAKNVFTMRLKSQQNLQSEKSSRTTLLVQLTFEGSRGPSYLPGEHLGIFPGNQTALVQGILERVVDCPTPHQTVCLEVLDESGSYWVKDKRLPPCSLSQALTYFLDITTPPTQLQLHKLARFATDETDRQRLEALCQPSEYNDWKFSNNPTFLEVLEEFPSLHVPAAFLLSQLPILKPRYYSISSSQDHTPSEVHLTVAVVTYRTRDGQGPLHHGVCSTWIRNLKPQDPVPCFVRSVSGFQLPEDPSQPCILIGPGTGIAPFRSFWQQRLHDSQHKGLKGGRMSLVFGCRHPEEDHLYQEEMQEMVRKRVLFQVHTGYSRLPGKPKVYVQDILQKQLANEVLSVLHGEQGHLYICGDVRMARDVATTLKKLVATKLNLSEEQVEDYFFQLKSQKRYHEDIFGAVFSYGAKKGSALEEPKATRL
Nature of the assay: Inhibition of iNOS-mediated nitric oxide production in LPS-stimulated mouse BV2 cells measured after 24 hrs of post-stimulation by Griess reaction method. Put shortly:
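Murine BV2 microglia in DMEM with 5% FBS were given compound at 1–50 µM and stimulated with LPS 0.5 µg/mL. Nitrite accumulated in the medium was measured by Griess reagent 24 h after stimulation. IC50 given as mean ± SEM of three experiments on different days using cells from different passages.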
For orientation: Nitrite, measured by Griess reagent, commonly stands in for NO production.
The compound `O=C(/C=C/c1ccccc1)c1cc(C(=O)/C=C/c2ccccc2)c(O)cc1O` displayed an IC50 of 5.44 µM. In the case of `COc1ccc(/C=C/C(=O)c2cc(C(=O)/C=C/c3ccc(OC)cc3)c(O)cc2O)cc1` it was 25.7 µM; in that of `COc1cccc(/C=C/C(=O)c2cc(C(=O)/C=C/c3cccc(OC)c3)c(O)cc2O)c1`, 8.09 µM; in that of `COc1cccc(/C=C/C(=O)c2cc(C(=O)/C=C/c3cccc(OC)c3OC)c(O)cc2O)c1OC`, 1.82 µM. In the case of `COc1ccc(/C=C/C(=O)c2cc(C(=O)/C=C/c3ccc(OC)c(OC)c3)c(O)cc2O)cc1OC` it was 0.95 µM; in that of `COc1ccc(/C=C/C(=O)c2cc(C(=O)/C=C/c3ccc(OC)c(OC)c3OC)c(O)cc2O)c(OC)c1OC`, 7.04 µM; in that of `COc1ccc(OC)c(/C=C/C(=O)c2cc(C(=O)/C=C/c3cc(OC)ccc3OC)c(O)cc2O)c1`, 23.3 µM.

Compound `O=C(/C=C/c1ccco1)c1cc(C(=O)/C=C/c2ccco2)c(O)cc1O` gave an IC50 of 4 µM. Compared with the last compound, the IC50 is about 5.8-fold lower.

The compound `Cc1ccc(/C=C/C(=O)c2cc(C(=O)/C=C/c3ccc(C)o3)c(O)cc2O)o1` came in with an IC50 of 36.3 µM. In the case of `Cc1ccsc1/C=C/C(=O)c1cc(C(=O)/C=C/c2sccc2C)c(O)cc1O`, inhibition was half-maximal at 43.3 µM (IC50).

Compound `O=C(/C=C/c1ccccn1)c1cc(C(=O)/C=C/c2ccccn2)c(O)cc1O` yielded an IC50 of 8.65 µM.

Compound `CC(=O)c1cc(C(=O)C=Cc2ccc3c(c2)OCO3)c(O)cc1O` yielded an IC50 of 17.7 µM.
